Results taken from ChEMBL document CHEMBL1124898, “Novel agents effective against solid tumors: the diarylsulfonylureas. Synthesis, activities, and analysis of quantitative structure-activity relationships” (J Med Chem, 1990).
Converted amounts (≈) assume the structure as drawn.

How the values were obtained:
CCRF-CEM = test: Concentration required to inhibit growth of CCRF-CEM cells in culture for 72 hr to 50% of control growth; type: functional, cell-based; conditions: Homo sapiens
[1] = Antitumor activity in vivo against the 6C3HED lymphosarcoma dosed for 10 days at 150 mg/kg; type: functional; conditions: Mus musculus, 192 h, in the assay text read “dosed for 8 days” for “dosed for 10 days”
Method in brief: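 Tumor fragments (about 1–2 mm) implanted sc via trochar into a subaxillary site of syngeneic mice (C3H, C57BL/6, Balb/C or DBA/2) or Holtz rats. Groups were 7–10 randomized animals. Compound was suspended in 2.5% Emulphor in 0.9% saline and given orally by gavage or ip, usually from the day after implantation. Tumor volume versus untreated controls was measured one day after the final dose and reported as % inhibition. Scoring bands: +++ 95–100%, ++ 80–94%.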

[2] = Antitumor activity in vivo against the 6C3HED lymphosarcoma, dosed for 8 days at 300 mg/kg; conditions: Mus musculus, 192 h
Rattus norvegicus = test: Hypoglycemic activity expressed as (Maximum reduction in blood glucose in mg/dL relative to predosing glucose level)/(time in hours at which maximum reduction occurred); type: functional
Method in brief: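 Fed male Sprague-Dawley rats (175–200 g), four per compound, received a single oral gavage dose of 200 mg/kg suspended in 5% acacia. Tail blood was sampled before dosing and at 1, 2, 3 and 5 h, and glucose was measured by glucose oxidase/peroxidase colorimetry. Each rat served as its own control. Value = maximum fall from predose glucose (mg/dL) divided by the hour at which that maximum occurred.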

[3] = Antitumor activity in vivo against the 6C3HED lymphosarcoma dosed for 8 days at 150 mg/kg; conditions: Mus musculus, 192 h

Row | SMILES | IC50 (CCRF-CEM) [µg/mL] | inhibition in vivo at 150 mg/kg [1] [%] | inhibition in vivo at 300 mg/kg [2] [%] | Ratio (Rattus norvegicus) | inhibition in vivo at 150 mg/kg [3] [%]
1 | O=C(Nc1ccc(C(F)(F)F)cc1)NS(=O)(=O)c1cccc(C(F)(F)F)c1 | 15.6 (≈ 37.8 µM) | 39 | – | – | –
2 | O=C(Nc1ccc(Cl)cc1)NS(=O)(=O)c1ccc2c(c1)CCCC2 | 14.6 (≈ 40 µM) | – | 70 | – | –
3 | O=C(Nc1ccc(C(F)(F)F)cc1)NS(=O)(=O)c1ccc(Cl)c(Cl)c1 | 15.5 (≈ 37.5 µM) | 85 | – | – | –
4 | COc1ccc(S(=O)(=O)NC(=O)Nc2ccc(Br)cc2)cc1 | 14.3 (≈ 37.1 µM) | 99 | – | – | –
5 | Cc1ccccc1S(=O)(=O)NC(=O)Nc1ccc(C(F)(F)F)cc1 | 13.7 (≈ 38.2 µM) | 67 | – | – | –
6 | CC(C)(C)c1ccc(S(=O)(=O)NC(=O)Nc2ccc(Cl)cc2)cc1 | 13.5 (≈ 36.8 µM) | – | 84 | – | –
7 | CCCCOC(=O)c1ccc(NC(=O)NS(=O)(=O)c2ccc(C)cc2)cc1 | > 20 | – | 0 | – | –
8 | O=C(Nc1ccc(Cl)cc1)NS(=O)(=O)c1cccc(Cl)c1 | 9 (≈ 26.1 µM) | 98 | – | – | –
9 | COc1ccc(S(=O)(=O)NC(=O)Nc2ccc(C(F)(F)F)cc2)cc1 | 8 (≈ 21.4 µM) | – | – | – | 100
10 | COC(=O)c1ccc(S(=O)(=O)NC(=O)Nc2ccc(C(F)(F)F)cc2)cc1 | 2.6 (≈ 6.46 µM) | 0 | – | – | –
11 | CCc1ccc(S(=O)(=O)NC(=O)Nc2ccc(Cl)cc2)cc1 | 7.5 (≈ 22.1 µM) | – | – | – | 100
12 | O=C(Nc1ccc(Br)cc1)NS(=O)(=O)c1ccc(Br)cc1 | 14.1 (≈ 32.5 µM) | – | – | – | 100
13 | O=C(Nc1ccc(Br)cc1)NS(=O)(=O)c1ccccc1 | 7.1 (≈ 20 µM) | 82 | – | – | –

Continued, in another order:

Row | IC50 (CCRF-CEM) [µg/mL] | SMILES | inhibition in vivo at 150 mg/kg [1] [%] | inhibition in vivo at 300 mg/kg [2] [%] | Ratio (Rattus norvegicus) | inhibition in vivo at 150 mg/kg [3] [%]
14 | > 20 | Cc1ccc(S(=O)(=O)NC(=O)Nc2cc(Cl)c(Cl)c(Cl)c2)cc1 | – | 44 | 0 | –
15 | 0.9 (≈ 2.63 µM) | Cc1ccc(S(=O)(=O)NC(=O)Sc2ccc(Cl)cc2)cc1 | 33 | – | – | –
16 | > 20 | Cc1ccc(S(=O)(=O)NC(=O)Nc2ccc(Cl)cc2Cl)cc1 | – | 39 | – | –
17 | 8.2 (≈ 22.2 µM) | Cc1ccc(S(=O)(=O)NC(=O)Nc2ccc(Br)cc2)cc1 | – | – | – | 100
18 | > 20 | Cc1ccc(S(=O)(=O)NC(=O)Nc2ccccc2Cl)cc1 | – | 1 | – | –
19 | > 20 | Cc1ccc(S(=O)(=O)NC(=O)Nc2nc(C)cc(C)n2)cc1 | – | 0 | – | –
20 | 7.4 (≈ 22.1 µM) | Cc1ccc(S(=O)(=O)NC(=O)Nc2ccc([N+](=O)[O-])cc2)cc1 | – | 34 | – | –
21 | 12.8 (≈ 39.2 µM) | Cc1ccc(S(=O)(=O)NC(=O)Nc2ccc(F)c(F)c2)cc1 | – | 60 | – | –
22 | > 20 | COc1ccc(NC(=O)NS(=O)(=O)c2ccc(C)cc2)cc1OC | – | 12 | – | –
23 | 9.9 (≈ 26.1 µM) | O=C(Nc1ccc(Cl)c(Cl)c1)NS(=O)(=O)c1ccc(Cl)cc1 | 85 | – | – | –
24 | 17.4 (≈ 56.4 µM) | Cc1ccc(S(=O)(=O)NC(=O)Nc2ccc(F)cc2)cc1 | – | 95 | – | –
25 | > 20 | Cc1ccc(S(=O)(=O)NC(=O)Nc2ccc(CC#N)cc2)cc1 | – | 10 | – | –
